Laboratory results published in ChEMBL document CHEMBL1821727, “Design, synthesis, and pharmacological evaluation of novel hybrid compounds to treat sickle cell disease symptoms” (J Med Chem, 2011).
The source made the active and inactive calls. The rule behind the calls is not given here.

Tests used:
[1] = Antiinflammatory activity in knockout-transgenic sickle cell mouse monocytes assessed as inhibition of LPS-induced TNFalpha production at 300 uM administered 30 mins before LPS challenge […]; format: functional, Monocyte
[2] = Antiinflammatory activity in knockout-transgenic sickle cell mouse monocytes assessed as inhibition of LPS-induced TNFalpha production at 100 uM administered 30 mins before LPS challenge […]; format: functional, Monocyte
Mus musculus [3] = test: Antiinflammatory activity in Swiss albino mouse assessed as inhibition of capsaicin-induced ear edema at 300 umol/kg, po administered 1 hr before capsaicin challenge measured after 30 mins relative to control; format: functional
Procedure, shortened: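 Female Swiss mice, 8 weeks old, groups of six; oral dosing at 300 μmol/kg as suspension in arabic gum, vehicle controls 10 mL/kg po; left ear given acetone. Killed 30 min after capsaicin; 7 mm ear punches weighed, edema = treated right minus untreated left ear weight; % inhibition vs vehicle control; mean ± SEM, n = 8, ANOVA/Dunnett.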

Mus musculus [4] = test: Antiinflammatory activity in Swiss albino mouse peritonitis model assessed as reduction in thioglycollate-induced of leukocyte migration at 300 umol/kg, po administered 1 hr before thioglycollate challenge measured after 4 hrs; format: functional, organism-based
Procedure, shortened: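 Mice dosed at 300 μmol/kg po in arabic gum, then 1 h later given 1 mL 3% thioglycollate ip. Killed at 4 h, peritoneum washed with 1.5 mL cold PBS; exudate cells recovered and total cells counted in Neubauer chamber; exudate >98% neutrophils. Mean ± SEM, at least six animals, ANOVA/Dunnett vs vehicle.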

Salmonella typhimurium [5] = test: Mutagenic activity in Salmonella Typhimurium TA100 preincubated for 20 to 30 mins; format: toxicity, organism-based; conditions: salmonella enterica subsp. enterica serovar typhimurium
Mus musculus [6] = test: Antinociceptive activity in Swiss albino mouse assessed as reduction in acetic acid-induced abdominal constrictions at 100 umol/kg, po administered 1 hr before acetic acid challenge measured for 20 mins relative to control; format: functional, Abdomen; set-up: scale not given: the % may be the effect or the level left
Procedure, shortened: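 Constrictions counted for 20 min starting 10 min after injection; % inhibition vs vehicle group; mean ± SEM, 10 animals per group, Student's t test.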

Blood = test: Genotoxicity in mouse peripheral blood by micronucleus test; format: toxicity, tissue-based
Salmonella typhimurium [7] = test: Mutagenic activity in Salmonella Typhimurium TA102 preincubated for 20 to 30 mins; format: toxicity, organism-based; conditions: salmonella enterica subsp. enterica serovar typhimurium
[8] = Antiinflammatory activity in knockout-transgenic sickle cell mouse monocytes assessed as TNFalpha level at 300 uM administered 30 mins before LPS challenge measured after […] by ELISA; format: functional, Monocyte
Procedure, shortened: (§1)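 Blood drawn by intracardiac puncture from anesthetized adult knockout-transgenic sickle cell mice; mononuclear cells isolated on Ficoll, adhered 2 h in DMEM + 10% calf serum (5% CO2, 37 °C), monocyte purity >90% by May-Giemsa. Compounds (100 or 300 μM; dexamethasone 1 μM) added 30 min before LPS 1 μg/mL; supernatant TNFα by ELISA after 20 h. Mean ± SEM, N ≥ 4 experiments.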

[9] = Antiinflammatory activity in knockout-transgenic sickle cell mouse monocytes assessed as TNFalpha level at 100 uM administered 30 mins before LPS challenge measured after […] by ELISA; format: functional, Monocyte; procedure, shortened: as §1
[10] = Antiinflammatory activity in knockout-transgenic sickle cell mouse monocytes assessed as inhibition of LPS-induced TNFalpha production at 1 uM administered 30 mins before LPS challenge […]; format: functional, Monocyte

SMILES: O=C1c2ccccc2C(=O)N1c1ccc(CO[N+](=O)[O-])cc1
- inhibition (INH) [1]: 84%
- inhibition (INH) [2]: 67%
- inhibition in vivo at 300 µmol/kg (Mus musculus [3]): 43%
- Activity (Mus musculus [4]): Active
- Activity (Salmonella typhimurium [5]): Non-toxic
- Activity (Mus musculus [6]): 66%
- Activity (Blood): Non-toxic
- Activity (Salmonella typhimurium [7]): Non-toxic

SMILES: Cc1c(N(C)CS(=O)(=O)O)c(=O)n(-c2ccccc2)n1C
- Activity (Mus musculus [6]; Abdomen): inactive

SMILES: O=C1c2ccccc2C(=O)N1c1cccc(CO[N+](=O)[O-])c1
- inhibition (INH) [1]: 91%
- inhibition (INH) [2]: 45%
- inhibition in vivo at 300 µmol/kg (Mus musculus [3]): 65%
- Activity (Mus musculus [4]): Active
- Activity (Salmonella typhimurium [5]): Non-toxic
- Activity (Blood): Non-toxic
- Activity (Salmonella typhimurium [7]): Non-toxic

SMILES: COc1ccc2c(c1)c(CC(=O)O)c(C)n2C(=O)c1ccc(Cl)cc1
- inhibition (Mus musculus [3]): Active

SMILES: O=C1c2ccccc2C(=O)N1CO[N+](=O)[O-]
- inhibition in vivo at 300 µmol/kg (Mus musculus [3]): 43%
- Activity (Mus musculus [4]): Active
- Activity (Salmonella typhimurium [5]): Non-toxic
- Activity (Blood): Non-toxic
- Activity (Salmonella typhimurium [7]): Non-toxic

SMILES: NC(=O)NO [HYDROXYUREA]
- Activity [8]: 579.8 pg/mL
- Activity [9]: 463.3 pg/mL

SMILES: O=C1c2ccccc2C(=O)N1c1ccc(CCO[N+](=O)[O-])cc1
- inhibition in vivo at 300 µmol/kg (Mus musculus [3]): 43%
- Activity (Mus musculus [4]): Active
- Activity (Salmonella typhimurium [5]): Non-toxic
- Activity (Blood): Non-toxic
- Activity (Salmonella typhimurium [7]): Non-toxic

SMILES: O=C1c2ccccc2C(=O)N1CCO[N+](=O)[O-]
- inhibition in vivo at 300 µmol/kg (Mus musculus [3]): 43%
- Activity (Mus musculus [4]): Active
- Activity (Salmonella typhimurium [5]): Non-toxic
- Activity (Mus musculus [6]): 25%
- Activity (Blood): Non-toxic
- Activity (Salmonella typhimurium [7]): Non-toxic

SMILES: C[C@@H]1C[C@H]2[C@@H]3CCC4=CC(=O)C=C[C@]4(C)[C@@]3(F)[C@@H](O)C[C@]2(C)[C@@]1(O)C(=O)CO [DEXAMETHASONE]
- inhibition (INH) [10]: 83%

SMILES: O=C1CCC(N2C(=O)c3ccccc3C2=O)C(=O)N1CO[N+](=O)[O-] (stereo unspecified)
- inhibition in vivo at 300 µmol/kg (Mus musculus [3]): 43%
- Activity (Mus musculus [4]): Active
- Activity (Salmonella typhimurium [5]): Non-toxic
- Activity (Blood): Non-toxic
- Activity (Salmonella typhimurium [7]): Non-toxic
